Test results taken from the RNAGym collection of RNA variant scans (doi:10.1126/science.aae0568).
This sample holds only a part of the variants without activity.

B1: tRNA (parent)
chain: GUUCCGUUGGCGUAAUGGUAACGCGUCUCCCUCCUAAGGAGAAGACUGCGGGUUCGAGUCCCGUACGGAACG

Variants of: B1
Assay: yeast fitness relative to wild type (ratio to wild type); higher = fitter; tRNA-Arg(CCU), competitive growth, 37 C, YPD
Procedure, shortened: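 Variants of the tRNA-Arg(CCU) gene, chemically synthesised with a 3% per-site mutation rate at 69 sites, were placed at the native genomic locus in Saccharomyces cerevisiae. The pooled strains were competed in YPD at 37°C for 24 hours in six parallel replicates. Gene amplicons from the start population and from each end population were read by 100-nucleotide paired-end sequencing. Darwinian fitness relative to wild type came from changes in genotype frequencies; genotypes needed ≥ 100 starting reads, and estimates < 0.5 were set to 0.5.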

Variant | yeast fitness
GUUCCGUUGGCGUAAUGGUAACGCGUCUCCCUCCGAGGGAGAAGACUGUGGGUUCGAGUCCCGUACGGAACG [U35G A37G C49U] | ≤ 0.5
GUUCCGUUGGCGUAAUGGUAACGCGUCUCCCUCCGAAGGCGAAGACUGCGGGUUCGAGUCCCGUACGGAACG [U35G A40C] | 0.682
GUUCCGUUGGCGUAAUGGUAACGCGUCUCCCUCCGAAGGCGAAGACUGCGGGUUCGAGUCCGGUAGGGAACG [U35G A40C C62G C66G] | 0.539
GUUCCGUUGGCGUAAUGGUAACGCGUCUCCCUCCGAAGGAGAGGACUGCGGGUUCGAGUCCCGUACGGAACG [U35G A43G] | 0.725
GUUCCGUUGGCGUAAUGGUAACGCGUCUCCCUCCGAAGGAGAUGAGUGCGGGCUCGAGUCCCGUACGGCACG [U35G A43U C46G U53C A69C] | ≤ 0.5
GUUCCGUUGGCGUAAUGGUAACGCGUCUCCCUCCGAAGGAGAAGUCUGCGGGUUCGAGUCCCGUACGGAACG [U35G A45U] | 0.589
GUUCCGUUGGCGUAAUGGUAACGCGUCUCCCUCCGAAGGAGAAGACUGCGGGUUCGCGUCCCGUACGGACCG [U35G A57C A70C] | ≤ 0.5
GUUCCGUUGGCGUAAUGGUAACGCGUCUCCCUCCGAAGGAGAAGACUGCGGGUUCGAGUCCCGUUCGGAACG [U35G A65U] | 0.606
GUUCCGUUGGCGUAAUGGUAACGCGUCUCCCUCCGAAGGAGAAGACUGCGGGUUCGAGUCCCGUACGGCACG [U35G A69C] | 0.592
GUUCCGUUGGCGUAAUGGUAACGCGUCUCCCUCCGAAGGAGAAGACUGCGGGUUCGAGUCCCGUACGGACCG [U35G A70C] | 0.711
GUUCCGUUGGCGUAAUGGUAACGCGUCUCCCUCCGAAGGAGAAGAUUGCGGGUUCGAGUCCCGUCCCGAACG [U35G C46U A65C G67C] | ≤ 0.5
GUUCCGUUGGCGUAAUGGUAACGCGUCUCCCUCCGAAGGAGAAGACUGAGGGUUCGAGUCCCGUACGGAACG [U35G C49A] | 0.595
GUUCCGUUGGCGUAAUGGUAACGCGUCUCCCUCCGAAGGAGAAGACUGCGGGUUUGAGUCCCGUACGGAACG [U35G C55U] | 0.664
GUUCCGUUGGCGUAAUGGUAACGCGUCUCCCUCCGAAGGAGAAGACUGCGGGUUCGAGUCUCGUACGGAACG [U35G C61U] | 0.792
GUUCCGUUGGCGUAAUGGUAACGCGUCUCCCUCCGAAGGAGAAGACUGCGGGUUCGAGUCCGGUACGGAACG [U35G C62G] | 0.597
GUUCCGUUGGCGUAAUGGUAACGCGUCUCCCUCCGAAGGAGAAGACUGCGGGUUCGAGUCCUGUACGGAACG [U35G C62U] | 0.7
GUUCCGUUGGCGUAAUGGUAACGCGUCUCCCUCCGAACGAGAAGACUGCGGGUUCGAGUCCCAUACGGAACG [U35G G38C G63A] | ≤ 0.5
GUUCCGUUGGCGUAAUGGUAACGCGUCUCCCUCCGAAGGAGAAAACUGCGGGUUCGAGUCCCGUACGGAACG [U35G G44A] | 0.509
GUUCCGUUGGCGUAAUGGUAACGCGUCUCCCUCCGAAGGAGAAGACUGCGAGUUCGAGUCCCGUACGGAACG [U35G G51A] | 0.634

Variant | yeast fitness
GUUCCGUUGGCGUAAUGGUAACGCGUCUCCCUCCGAAGGAGAAGACUGCGAGUUCGAGUCCCGUCCGGAACG [U35G G51A A65C] | 0.622
GUUCCGUUGGCGUAAUGGUAACGCGUCUCCCUCCGAAGGAGAAGACUGCGGAUUCGAGUCCCGUACGGAACG [U35G G52A] | ≤ 0.5
GUUCCGUUGGCGUAAUGGUAACGCGUCUCCCUCCGAAGGAGAAGACUGCGGGUUCGAGUCCCAUACGGAACG [U35G G63A] | 0.7
GUUCCGUUGGCGUAAUGGUAACGCGUCUCCCUCCGAAGGAGAAGACUGCGGGUUCGAGUCCCGUACAGAACG [U35G G67A] | 0.616
GUUCCGUUGGCGUAAUGGUAACGCGUCUCCCUCCGAAGGAGAAGACUGCGGGGUCGAGUCCCGUACGGAACG [U35G U53G] | 0.592
GUUCCGUUGGCGUAAUGGUAACGCGUCUCCCUCCGAAGGAGAAGACUGCGGGUUCGAGACCCGUACGGAACG [U35G U59A] | 0.646
GUUCCGUUGGCGUAAUGGUAACGCGUCUCCCUCCGAAGGAGAAGACUGCGGGUUCGAGUCCCGCUCGGAACG [U35G U64C A65U] | ≤ 0.5
GUUCCGUUGGCGUAAUGGUAACGCGUCUCCCUCCGAAGGAGAAGACUGCGGGUUCGAGUCCCGCACGGCACG [U35G U64C A69C] | ≤ 0.5
GUUCCGUUGGCGUAAUGGUAACGCGUCUCCCUCCUCCGGAGAAGACUGCGGGGUCGAGUCCCGUAUGGACCG [A36C A37C U53G C66U A70C] | 0.531
GUUCCGUUGGCGUAAUGGUAACGCGUCUCCCUCCUCGGGAGAAGACUGCGGGUUCGAGUCCCGUACGGAACG [A36C A37G] | 0.611
GUUCCGUUGGCGUAAUGGUAACGCGUCUCCCUCCUCGGGAGAAGACUGCGGGUUCAAGUCCCGUACGGAACG [A36C A37G G56A] | ≤ 0.5
GUUCCGUUGGCGUAAUGGUAACGCGUCUCCCUCCUCUGGAGAAGACUGCGGGUUCGAGUCCCGUACGGAACG [A36C A37U] | ≤ 0.5
GUUCCGUUGGCGUAAUGGUAACGCGUCUCCCUCCUCUGGAGAAGACUGCCGGUUCGAGUCCCGUAUGGAACG [A36C A37U G50C C66U] | 0.56
GUUCCGUUGGCGUAAUGGUAACGCGUCUCCCUCCUCAGGCGAAGACUGCGGGUUCGAGUCCCGUACGGAACG [A36C A40C] | 0.572
GUUCCGUUGGCGUAAUGGUAACGCGUCUCCCUCCUCAGGGGAAGAUUGCGGGUUCGAGUCCCGUACGGAACG [A36C A40G C46U] | 0.569
GUUCCGUUGGCGUAAUGGUAACGCGUCUCCCUCCUCAGGUGAAGAAUGCGGGUUCGAGUCCCGUACGCAACG [A36C A40U C46A G68C] | 0.584
GUUCCGUUGGCGUAAUGGUAACGCGUCUCCCUCCUCAGGAGGAGACUGCGGGUUCGAGUCACGUACGGAACG [A36C A42G C61A] | ≤ 0.5
GUUCCGUUGGCGUAAUGGUAACGCGUCUCCCUCCUCAGGAGUAGACUGCGGGUUCGAGUCCCGUACGGAACG [A36C A42U] | 0.639
GUUCCGUUGGCGUAAUGGUAACGCGUCUCCCUCCUCAGGAGUGGACUGCGGGUUCGAGUCCCCUACGGAACG [A36C A42U A43G G63C] | 0.509
